# ChEMBL document CHEMBL1155224, “Discovery of new inhibitors of resistant Streptococcus pneumoniae penicillin binding protein (PBP) 2x by structure-based virtual screening” (J Med Chem, 2009)
# Numbering of substitutions follows the chain as printed. Active and inactive are the calls of the source. No cut-off for these calls is given here.
# Legend:
# [1] = target: T1, Penicillin-binding protein 2X (Streptococcus pneumoniae R6) (UniProt P59676); experiment: Inhibition of penicillin-sensitive Streptococcus pneumoniae R6 PBP2X preincubated for 1 hr before addition of substrate (R)-[2-(benzoylamino)propionylsulfanyl]acetic acid
# T1 sequence (whole entry): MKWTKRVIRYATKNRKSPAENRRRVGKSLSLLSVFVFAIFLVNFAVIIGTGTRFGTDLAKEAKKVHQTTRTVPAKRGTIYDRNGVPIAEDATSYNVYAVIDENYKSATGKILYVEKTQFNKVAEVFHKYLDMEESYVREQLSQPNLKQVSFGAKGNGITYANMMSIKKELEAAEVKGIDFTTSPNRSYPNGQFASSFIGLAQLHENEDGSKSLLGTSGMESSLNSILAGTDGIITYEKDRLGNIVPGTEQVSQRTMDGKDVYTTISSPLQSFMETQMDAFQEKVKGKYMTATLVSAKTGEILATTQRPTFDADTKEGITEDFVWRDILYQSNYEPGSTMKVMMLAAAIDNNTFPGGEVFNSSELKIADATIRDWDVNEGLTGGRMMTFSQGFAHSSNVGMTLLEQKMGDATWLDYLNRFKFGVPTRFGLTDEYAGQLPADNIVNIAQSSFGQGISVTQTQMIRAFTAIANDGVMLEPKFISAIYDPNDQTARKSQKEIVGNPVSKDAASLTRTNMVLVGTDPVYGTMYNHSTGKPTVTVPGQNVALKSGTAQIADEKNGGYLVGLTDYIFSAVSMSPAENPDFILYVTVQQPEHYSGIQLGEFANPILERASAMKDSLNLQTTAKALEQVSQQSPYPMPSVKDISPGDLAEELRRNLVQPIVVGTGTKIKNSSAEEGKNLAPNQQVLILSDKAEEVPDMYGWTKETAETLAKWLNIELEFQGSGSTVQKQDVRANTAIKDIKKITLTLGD
# In short: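 Compounds taken from 100 mM DMF stocks (1% DMF final) and preincubated with 0.09 μM R6-PBP2x in 10 mM sodium phosphate pH 7.0 with 0.01 mg/mL BSA, 60 min, 25 °C. Spontaneous hydrolysis without enzyme measured. Triplicates. IC50 fitted from residual activity versus decreasing inhibitor concentration, with 0.01% Triton X-100.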
# [2] = target: T2, Penicillin-binding protein 2x (Streptococcus pneumoniae serotype 4 (strain ATCC BAA-334 / TIGR4)) (UniProt P14677); experiment: Inhibition of penicillin-resistant Streptococcus pneumoniae 5204 PBP2X preincubated for 4 hrs before addition of substrate (R)-[2-(benzoylamino)propionylsulfanyl]acetic acid
# T2 sequence (whole entry): T1 sequence (whole entry) with M385T
# In short: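 0.6 μM 5204-PBP2x preincubated 4 h at 25 °C with inhibitor in 10 mM sodium phosphate pH 7.0, 70 mM D-alanine, 0.01 mg/mL BSA, 1% DMF, 0.01% Triton X-100. Assays were run in triplicate, and IC50 was fitted from residual activity versus decreasing inhibitor concentrations.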
Compound,Activity [1],Activity [2]
C[C@@H](O)[C@H]1C(=O)N2C(C(=O)O)=C([C@H]3CCCO3)S[C@H]12,Active,Active
C[C@@H](O)[C@H]1C(=O)N2C(C(=O)[O-])=C(SC3Cn4cnc[n+]4C3)[C@H](C)[C@H]12 (stereo not given in full),Active,Active
Nc1nc(/C(=N/O)C(=O)N[C@@H]2C(=O)N3C(C(=O)O)=C(/C=C4\CCN([C@@H]5CCNC5)C4=O)CS[C@H]23)ns1,Active,Active
CO/N=C(\C(=O)N[C@@H]1C(=O)N2C(C(=O)O)=C(COC(N)=O)CS[C@H]12)c1ccco1,Active,Active
CC(=O)NC1CON(C2(C(=O)O)CCC(=O)O2)C1=O (stereo not given),Active,Active
O=C(Cc1cccs1)N[C@@H]1C(=O)N2C(C(=O)O)=C(/C=C/c3ccc([N+](=O)[O-])cc3[N+](=O)[O-])CS[C@H]12,Active,Active
C[C@@H](NC(=O)c1ccccc1)C(=O)SCC(=O)O,Active,Active
N[C@@H](C(=O)N[C@@H]1C(=O)N2C(C(=O)O)=C(Cl)CC[C@H]12)c1ccccc1,Active,Active
O=C(COc1ccccc1)N[C@H]1CON([C@@]2(C(=O)O)CCC(=O)O2)C1=O,Active,Active
CO[C@H]1CCC[C@H]2C1=C(C(=O)O)N1C(=O)[C@H]([C@@H](C)O)[C@@H]21,Active,Active
CC(=N)N1CC[C@H](SC2=C(C(=O)O)N3C(=O)[C@H]([C@@H](C)O)[C@H]3C2)C1,Active,Active
CCO/N=C(\C(=O)NC1C(=O)N2C(C(=O)[O-])=CC(/C=C/Sc3cc[n+](C)cc3)SC12)c1nsc(N)n1 (stereo not given),Active,Active
CC1(C)S[C@@H]2[C@H](NC(=O)[C@H](N)c3ccccc3)C(=O)N2[C@H]1C(=O)O,Active,Active
C[C@@H](O)[C@H]1C(=O)N2C(C(=O)O)=C(SCCNC=N)C[C@H]12,Active,Active
C[C@H]1COc2c(N3CCN(C)CC3)c(F)cc3c(=O)c(C(=O)O)cn1c23,Active,Active
C[C@@H](O)[C@H]1C(=O)N2C(C(=O)O)=C(SC3CN(C4=NCCS4)C3)[C@H](C)[C@H]12,Active,Active
CCn1c2ccccc2c2cc(/C=C3\S/C(=N\c4ccccc4)N(C(C(=O)O)c4ccccc4)C3=O)ccc21 (stereo not given),inactive,inactive
CO/N=C(\C(=O)N[C@@H]1C(=O)N2C(C(=O)O)=C(COC(C)=O)CS[C@H]12)c1csc(N)n1,Active,Active
C[C@@H](O)[C@H]1C(=O)N2C(C(=O)O)=C(S[C@@H]3CN[C@H](C(=O)N(C)C)C3)[C@H](C)[C@H]12,Active,Active
NCCSCc1cnccc1SC1=C(C(=O)O)N2C(=O)[C@@H](NC(=O)/C(=N\O)c3nc(N)sc3Cl)[C@H]2SC1,Active,Active
CC(NC(=O)C(C)NC(=O)CCCCCN)C(=O)O (stereo not given),inactive,inactive
COCC1=C(C(=O)O)N2C(=O)[C@@H](NC(=O)/C(=N\OC)c3csc(N)n3)[C@H]2SC1,Active,Active
CCn1c2ccccc2c2cc(/C=C3\S/C(=N\c4ccccc4)N(C(C(=O)O)C(C)C)C3=O)ccc21 (stereo not given),inactive,inactive
C=CC1=C(C(=O)O)N2C(=O)[C@@H](NC(=O)/C(=N\O)c3csc(N)n3)[C@H]2SC1,Active,Active
Cc1cc(SCC2=C(C(=O)[O-])N3C[C@@H](NC(=O)CSc4c(Cl)cc(/C=C/C(=O)NCC(=O)[O-])cc4Cl)[C@H]3SC2)cc(C)[n+]1CCC[N+]1(C)CCOCC1,Active,Active
